From ChEMBL document CHEMBL4014350, “Alkoxyurea-Based Histone Deacetylase Inhibitors Increase Cisplatin Potency in Chemoresistant Cancer Cell Lines” (J Med Chem, 2017)
The source made the active and inactive calls. The calls are words filed in the database; no cut-off is given here.

Assays:
[1] = molecular target: T1, Histone deacetylase 1/6 (Homo sapiens) (UniProt Q13547+Q9UBN7); experiment: Inhibition of HDAC1/HDAC6 in human Cal27CisR cells assessed as potentiation of 3.16 uM cisplatin-induced cytotoxicity by measuring combination index at 900 nM preincubated for 48 hrs followed by cisplatin treatment measured after 72 hrs by MTT assay
T1 sequence (Q13547 whole entry, looked up): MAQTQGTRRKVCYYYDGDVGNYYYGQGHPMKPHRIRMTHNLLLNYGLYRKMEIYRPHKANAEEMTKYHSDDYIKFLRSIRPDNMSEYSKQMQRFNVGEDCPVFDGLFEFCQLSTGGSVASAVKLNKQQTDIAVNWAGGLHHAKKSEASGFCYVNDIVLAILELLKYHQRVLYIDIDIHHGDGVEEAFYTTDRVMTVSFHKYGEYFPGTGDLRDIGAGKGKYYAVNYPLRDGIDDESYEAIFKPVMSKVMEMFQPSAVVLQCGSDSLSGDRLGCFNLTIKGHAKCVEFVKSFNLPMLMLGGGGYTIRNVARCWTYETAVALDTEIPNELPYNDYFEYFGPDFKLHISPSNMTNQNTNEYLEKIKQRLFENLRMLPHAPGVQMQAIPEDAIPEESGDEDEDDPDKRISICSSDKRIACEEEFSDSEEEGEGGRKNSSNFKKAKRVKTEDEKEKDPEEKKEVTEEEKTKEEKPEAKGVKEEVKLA
T1 sequence (Q9UBN7 whole entry, looked up): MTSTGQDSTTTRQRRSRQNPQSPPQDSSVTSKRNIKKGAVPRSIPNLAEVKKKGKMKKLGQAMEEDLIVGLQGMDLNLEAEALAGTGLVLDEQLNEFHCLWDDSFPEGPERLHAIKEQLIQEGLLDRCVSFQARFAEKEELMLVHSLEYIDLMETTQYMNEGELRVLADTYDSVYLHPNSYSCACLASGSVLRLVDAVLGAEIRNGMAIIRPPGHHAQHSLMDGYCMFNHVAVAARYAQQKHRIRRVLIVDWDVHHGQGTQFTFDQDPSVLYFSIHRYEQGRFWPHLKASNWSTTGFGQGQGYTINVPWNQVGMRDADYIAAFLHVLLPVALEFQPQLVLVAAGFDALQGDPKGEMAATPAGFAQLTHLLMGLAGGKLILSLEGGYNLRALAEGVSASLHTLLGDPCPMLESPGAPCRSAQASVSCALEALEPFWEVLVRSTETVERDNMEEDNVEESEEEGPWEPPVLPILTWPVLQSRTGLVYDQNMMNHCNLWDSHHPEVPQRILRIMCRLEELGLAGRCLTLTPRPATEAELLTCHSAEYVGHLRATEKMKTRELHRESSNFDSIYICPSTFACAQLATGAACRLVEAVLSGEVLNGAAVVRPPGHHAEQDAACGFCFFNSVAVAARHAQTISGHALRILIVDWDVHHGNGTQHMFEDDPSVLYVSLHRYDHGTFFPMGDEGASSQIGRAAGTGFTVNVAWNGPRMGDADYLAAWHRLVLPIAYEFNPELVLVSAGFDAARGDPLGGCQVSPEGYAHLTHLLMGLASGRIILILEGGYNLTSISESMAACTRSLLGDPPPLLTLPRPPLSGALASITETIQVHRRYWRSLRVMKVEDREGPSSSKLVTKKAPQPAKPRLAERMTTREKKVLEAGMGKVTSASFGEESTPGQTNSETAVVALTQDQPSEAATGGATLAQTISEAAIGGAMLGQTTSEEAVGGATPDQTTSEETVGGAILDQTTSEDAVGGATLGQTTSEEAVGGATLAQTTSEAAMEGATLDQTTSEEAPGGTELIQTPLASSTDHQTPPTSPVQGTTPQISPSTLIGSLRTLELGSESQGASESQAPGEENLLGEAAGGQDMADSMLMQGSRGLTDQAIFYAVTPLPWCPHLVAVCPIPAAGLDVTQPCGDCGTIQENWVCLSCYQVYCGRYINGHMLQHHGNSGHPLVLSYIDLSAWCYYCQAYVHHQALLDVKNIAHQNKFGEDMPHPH

[2] = molecular target: T1, Histone deacetylase 1/6 (Homo sapiens); experiment: Inhibition of HDAC1/HDAC6 in human Cal27CisR cells assessed as potentiation of 1 uM cisplatin-induced cytotoxicity by measuring combination index at 1500 uM preincubated for 48 hrs followed by cisplatin treatment measured after 72 hrs by MTT assay; format: cell-based
In short: (§1)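 Cal27CisR cells preincubated 48 h with the HDAC inhibitor, then exposed to cisplatin for 72 h. Viability read by MTT. Combination index calculated by the Chou–Talalay method: CI > 1 antagonism, CI = 1 additive, CI < 0.9 synergism. Points with fraction affected below 0.20 are flagged. Values are the mean of three experiments.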

CAL-27 [3] = experiment: Potentiation of 0.5 uM cisplatin-induced cytotoxicity against human CAL27 cells assessed as decrease in cell viability by measuring combination index at 1500 uM preincubated for 48 hrs followed by cisplatin treatment measured after 72 hrs by MTT assay; format: functional
In short: (§2)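 Cal27 and cisplatin-resistant Cal27CisR cells were preincubated with the HDAC inhibitor for 48 h, then given cisplatin in combination. Viability was read by MTT after 72 h. The combination index was computed by the Chou–Talalay method: CI > 1 is antagonism, CI = 1 is additive, and CI < 0.9 is synergism. Points with fraction affected below 0.20 were flagged.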

[4] = molecular target: T1, Histone deacetylase 1/6 (Homo sapiens); experiment: Inhibition of HDAC1/HDAC6 in human Cal27CisR cells assessed as potentiation of 10 uM cisplatin-induced cytotoxicity by measuring combination index at 2000 nM preincubated for 48 hrs followed by cisplatin treatment measured after 72 hrs by MTT assay
[5] = molecular target: T1, Histone deacetylase 1/6 (Homo sapiens); experiment: Inhibition of HDAC1/HDAC6 in human Cal27CisR cells assessed as potentiation of 1 uM cisplatin-induced cytotoxicity by measuring combination index at 900 uM preincubated for 48 hrs followed by cisplatin treatment measured after 72 hrs by MTT assay; format: cell-based
In short: as §1

[6] = molecular target: T1, Histone deacetylase 1/6 (Homo sapiens); experiment: Inhibition of HDAC1/HDAC6 in human Cal27CisR cells assessed as potentiation of 3.16 uM cisplatin-induced cytotoxicity by measuring combination index at 2000 nM preincubated for 48 hrs followed by cisplatin treatment measured after 72 hrs by MTT assay
[7] = molecular target: T1, Histone deacetylase 1/6 (Homo sapiens); experiment: Inhibition of HDAC1/HDAC6 in human Cal27CisR cells assessed as potentiation of 1 uM cisplatin-induced cytotoxicity by measuring combination index at 2000 uM preincubated for 48 hrs followed by cisplatin treatment measured after 72 hrs by MTT assay; format: cell-based
In short: as §1

CAL-27 [8] = experiment: Potentiation of 1 uM cisplatin-induced cytotoxicity against human CAL27 cells assessed as decrease in cell viability by measuring combination index at 900 uM preincubated for 48 hrs followed by cisplatin treatment measured after 72 hrs by MTT assay; format: functional
In short: (§3)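 HDAC inhibitor was added 48 h before cisplatin, then cells were exposed to cisplatin for 72 h and viability was read by MTT assay. Combination index was computed by the Chou–Talalay method: CI > 1 is antagonism, CI = 1 additive, CI < 0.9 synergism. Points with fraction affected below 0.20 were flagged.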

CAL-27 [9] = experiment: Potentiation of 0.316 uM cisplatin-induced cytotoxicity against human CAL27 cells assessed as decrease in cell viability by measuring combination index at 1500 uM preincubated for 48 hrs followed by cisplatin treatment measured after 72 hrs by MTT assay; format: functional; conditions: in the assay text read “at 1500 nM” for “at 1500 uM”
In short: as §2

CAL-27 [10] = experiment: Potentiation of 0.316 uM cisplatin-induced cytotoxicity against human CAL27 cells assessed as decrease in cell viability by measuring combination index at 700 nM preincubated for 48 hrs followed by cisplatin treatment measured after 72 hrs by MTT assay
[11] = molecular target: T1, Histone deacetylase 1/6 (Homo sapiens); experiment: Inhibition of HDAC1/HDAC6 in human Cal27CisR cells assessed as potentiation of 5 uM cisplatin-induced cytotoxicity by measuring combination index at 1000 uM preincubated for 48 hrs followed by cisplatin treatment measured after 72 hrs by MTT assay; format: cell-based
In short: as §2

[12] = molecular target: T1, Histone deacetylase 1/6 (Homo sapiens); experiment: Inhibition of HDAC1/HDAC6 in human Cal27CisR cells assessed as potentiation of 5 uM cisplatin-induced cytotoxicity by measuring combination index at 900 uM preincubated for 48 hrs followed by cisplatin treatment measured after 72 hrs by MTT assay; format: cell-based
In short: as §2

[13] = molecular target: T1, Histone deacetylase 1/6 (Homo sapiens); experiment: Inhibition of HDAC1/HDAC6 in human Cal27CisR cells assessed as potentiation of cisplatin-induced apoptosis at 1 uM preincubated for 48 hrs followed by cisplatin treatment for 6 hrs measured after 24 hrs by propidium iodide dye-based flow cytometry (reference value: 20.3%); format: cell-based; design: scale not given: the % may be the effect or the level left
CAL-27 [14] = experiment: Potentiation of cisplatin-induced cytotoxicity against human CAL27 cells assessed as fold reduction in cisplatin IC50 at 1 uM preincubated for 48 hrs followed by cisplatin treatment measured after 72 hrs by MTT assay relative to cisplatin alone; format: functional
In short: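 Cells were preincubated 48 h with HDAC inhibitor, then cisplatin was added over a concentration range for 72 h, with MTT read-out. Shift factor is cisplatin-alone IC50 divided by combination IC50. Data are mean ± SEM of pooled data from at least three independent experiments, each in triplicate. Significance was by t test (p < 0.05).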

CAL-27 [15] = experiment: Induction of apoptosis in human CAL27 cells at 0.5 uM for 48 hrs by propidium iodide dye-based flow cytometry; format: functional, cell-based
CAL-27 [16] = experiment: Potentiation of 0.316 uM cisplatin-induced cytotoxicity against human CAL27 cells assessed as decrease in cell viability by measuring combination index at 900 uM preincubated for 48 hrs followed by cisplatin treatment measured after 72 hrs by MTT assay; format: functional; conditions: in the assay text read “at 900 nM” for “at 900 uM”
In short: as §2

CAL-27 [17] = experiment: Potentiation of 5 uM cisplatin-induced cytotoxicity against human CAL27 cells assessed as decrease in cell viability by measuring combination index at 1500 uM preincubated for 48 hrs followed by cisplatin treatment measured after 72 hrs by MTT assay; format: functional; conditions: in the assay text read “at 1500 nM” for “at 1500 uM”
In short: as §3

CAL-27 [18] = experiment: Potentiation of 0.316 uM cisplatin-induced cytotoxicity against human CAL27 cells assessed as decrease in cell viability by measuring combination index at 1000 uM preincubated for 48 hrs followed by cisplatin treatment measured after 72 hrs by MTT assay; format: functional; conditions: in the assay text read “at 1000 nM” for “at 1000 uM”
In short: as §2

CAL-27 [19] = experiment: Potentiation of 2 uM cisplatin-induced cytotoxicity against human CAL27 cells assessed as decrease in cell viability by measuring combination index at 100 uM preincubated for 48 hrs followed by cisplatin treatment measured after 72 hrs by MTT assay; format: functional; conditions: in the assay text read “at 100 nM” for “at 100 uM”
In short: as §3

| Activity [13] [%] | Structure (SMILES) | CI [1] | CI [2] | CI (CAL-27 [3]) | CI [4] | CI [5] | CI [6] | CI [7] | CI (CAL-27 [8]) | CI (CAL-27 [9]) | CI (CAL-27 [10]) | CI [11] | CI [12] | fold change (FC) (CAL-27 [14]) | Activity (CAL-27 [15]) | CI (CAL-27 [16]) | CI (CAL-27 [17]) | CI (CAL-27 [18]) | CI (CAL-27 [19]) |
| --- | --- | --- | --- | --- | --- | --- | --- | --- | --- | --- | --- | --- | --- | --- | --- | --- | --- | --- | --- |
| 56.3 | COc1cc(NC(=O)NOCCCCCC(=O)NO)c2ncccc2c1 | 0.79 | 1 | 0.74 | 0.65 | < 0.2 | 0.6 | 0.82 | 0.54 | 0.82 | <0.2 | 0.43 | 0.52 | 7.1 | inactive | 0.77 | 0.55 | 0.77 | – |
| – | COc1cc(NC(=O)NOCCCCCC(=O)NO)c2nc(OC)cc(C)c2c1 | – | – | – | – | – | – | – | – | – | – | – | – | – | – | – | – | – | 0.31 |
